Paper PMC6203112 (International Journal of Chronic Obstructive Pulmonary …, 2018)

Key:
[1] = human liver; cited from earlier work
[2] = Study 2 Part 1: single ascending dose PK via MDDPI; assay type: in vivo; conditions: human, plasma, inhaled
Outline: (§1)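 Blood was collected in lithium heparin, chilled on ice, and centrifuged at 2,000 ×g for 15 min at ~4°C. Plasma was stabilised with 1 M citric acid (100 µL per 1 mL plasma) and stored at ≤−65°C. After solid-phase extraction, samples were assayed by validated LC-MS/MS with heated electrospray and a deuterated internal standard (LLOQ 10 pg/mL). PK parameters were derived non-compartmentally.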

[3] = Study 1 Part 2: adverse events after multiple OD doses via SDDPI; assay type: in vivo, human
Outline: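 In Study 1 Part 2, healthy men were randomized to five parallel, dose-escalating cohorts. Each received test compound (100–1,600 µg) or matching placebo once daily for 7 days via a capsule-based single-dose dry-powder inhaler. AEs and investigator-assessed relation to study medication were recorded. Results are number (%) of subjects in the safety population (randomized, at least one dose).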

[4] = rats and ferrets, intratracheal administration at doses compatible with those used in humans; cited from earlier work
[5] = Study 1 Part 2: repeat ascending dose; assay type: in vivo, human; conditions: SDDPI; for CL/F / Racc / AUC(0-t): geometric mean (% CV); for AUC(0-t) / Tmax: human, plasma, inhaled; for AUC(0-t): AUC0–24 h; for Tmax: median (range)
Outline: as §1

[6] = Study 2 Part 1: adverse events after single doses via MDDPI; assay type: in vivo, human
Outline: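 Study 2 Part 1 was a three-period single ascending dose design in healthy men and women, with four randomized treatment sequences. At each visit, test compound (2,400, 4,000, 4,800 µg) or placebo was inhaled via a reservoir multi-dose dry-powder inhaler, with the dose rising each visit. AEs and investigator-judged relation to study drug were recorded, reported as number (%) of the safety population.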

CS(=O)(=O)Nc1ccc(C(=O)O[C@@H](Cc2c(Cl)c[n+]([O-])cc2Cl)c2ccc(OC(F)F)c(OCC3CC3)c2)cc1OCC1CC1 [CHF6001]
metabolic stability [1]: metabolically stable | Tmax [2]: 3 h | AUC(0-t) ([2]; 2400 µg): 35.2 ng·h/mL | Cmax ([2]; 2400 µg): 1.23 ng/mL | Tmax ([2]; 2400 µg): 3 h | half-life ([2]; 2400 µg): 49.1 h | AUC(0-t) ([2]; 4000 µg): 75.8 ng·h/mL | Cmax ([2]; 4000 µg): 2.55 ng/mL | Tmax ([2]; 4000 µg): 3 h | half-life ([2]; 4000 µg): 44 h | AUC(0-t) ([2]; 4800 µg): 77.4 ng·h/mL | Cmax ([2]; 4800 µg): 2.72 ng/mL | Tmax ([2]; 4800 µg): 3 h | half-life ([2]; 4800 µg): 40 h | AE considered related to study medication ([3]; 100 µg OD 7 days, N=8): 0 Number (%) of subjects | AE leading to death ([3]; 100 µg OD 7 days, N=8): 0 Number (%) of subjects | AE leading to withdrawal ([3]; 100 µg OD 7 days, N=8): 0 Number (%) of subjects | At least one AE ([3]; 100 µg OD 7 days, N=8): 3 (37.5) Number (%) of subjects | At least one SAE ([3]; 100 µg OD 7 days, N=8): 0 Number (%) of subjects | Back pain (AE) ([3]; 100 µg OD 7 days, N=8): 0 Number (%) of subjects | Diarrhea (AE considered related to study medication) ([3]; 100 µg OD 7 days, N=8): 0 Number (%) of subjects | Flatulence (AE considered related to study medication) ([3]; 100 µg OD 7 days, N=8): 0 Number (%) of subjects | Headache (AE considered related to study medication) ([3]; 100 µg OD 7 days, N=8): 0 Number (%) of subjects | Headache (AE) ([3]; 100 µg OD 7 days, N=8): 0 Number (%) of subjects | Nausea (AE considered related to study medication) ([3]; 100 µg OD 7 days, N=8): 0 Number (%) of subjects | Parosmia (AE considered related to study medication) ([3]; 100 µg OD 7 days, N=8): 0 Number (%) of subjects | Severe AE ([3]; 100 µg OD 7 days, N=8): 0 Number (%) of subjects | AE considered related to study medication ([3]; 300 µg OD 7 days, N=8): 0 Number (%) of subjects | AE leading to death ([3]; 300 µg OD 7 days, N=8): 0 Number (%) of subjects | AE leading to withdrawal ([3]; 300 µg OD 7 days, N=8): 0 Number (%) of subjects | At least one AE ([3]; 300 µg OD 7 days, N=8): 2 (25.0) Number (%) of subjects | At least one SAE ([3]; 300 µg OD 7 days, N=8): 0 Number (%) of subjects | Back pain (AE) ([3]; 300 µg OD 7 days, N=8): 0 Number (%) of subjects | Diarrhea (AE considered related to study medication) ([3]; 300 µg OD 7 days, N=8): 0 Number (%) of subjects | Flatulence (AE considered related to study medication) ([3]; 300 µg OD 7 days, N=8): 0 Number (%) of subjects | Headache (AE considered related to study medication) ([3]; 300 µg OD 7 days, N=8): 0 Number (%) of subjects | Headache (AE) ([3]; 300 µg OD 7 days, N=8): 0 Number (%) of subjects | Nausea (AE considered related to study medication) ([3]; 300 µg OD 7 days, N=8): 0 Number (%) of subjects | Parosmia (AE considered related to study medication) ([3]; 300 µg OD 7 days, N=8): 0 Number (%) of subjects | Severe AE ([3]; 300 µg OD 7 days, N=8): 0 Number (%) of subjects | AE considered related to study medication ([3]; 600 µg OD 7 days, N=9): 0 Number (%) of subjects | AE leading to death ([3]; 600 µg OD 7 days, N=9): 0 Number (%) of subjects | AE leading to withdrawal ([3]; 600 µg OD 7 days, N=9): 0 Number (%) of subjects | At least one AE ([3]; 600 µg OD 7 days, N=9): 5 (55.6) Number (%) of subjects | At least one SAE ([3]; 600 µg OD 7 days, N=9): 0 Number (%) of subjects | Back pain (AE) ([3]; 600 µg OD 7 days, N=9): 0 Number (%) of subjects | Diarrhea (AE considered related to study medication) ([3]; 600 µg OD 7 days, N=9): 0 Number (%) of subjects | Flatulence (AE considered related to study medication) ([3]; 600 µg OD 7 days, N=9): 0 Number (%) of subjects | Headache (AE considered related to study medication) ([3]; 600 µg OD 7 days, N=9): 0 Number (%) of subjects | Headache (AE) ([3]; 600 µg OD 7 days, N=9): 2 (22.2) Number (%) of subjects | Nausea (AE considered related to study medication) ([3]; 600 µg OD 7 days, N=9): 0 Number (%) of subjects | Parosmia (AE considered related to study medication) ([3]; 600 µg OD 7 days, N=9): 0 Number (%) of subjects | Severe AE ([3]; 600 µg OD 7 days, N=9): 0 Number (%) of subjects | AE considered related to study medication ([3]; 1,200 µg OD 7 days, N=9): 0 Number (%) of subjects | AE leading to death ([3]; 1,200 µg OD 7 days, N=9): 0 Number (%) of subjects | AE leading to withdrawal ([3]; 1,200 µg OD 7 days, N=9): 0 Number (%) of subjects | At least one AE ([3]; 1,200 µg OD 7 days, N=9): 2 (22.2) Number (%) of subjects | At least one SAE ([3]; 1,200 µg OD 7 days, N=9): 0 Number (%) of subjects | Back pain (AE) ([3]; 1,200 µg OD 7 days, N=9): 0 Number (%) of subjects | Diarrhea (AE considered related to study medication) ([3]; 1,200 µg OD 7 days, N=9): 0 Number (%) of subjects | Flatulence (AE considered related to study medication) ([3]; 1,200 µg OD 7 days, N=9): 0 Number (%) of subjects | Headache (AE considered related to study medication) ([3]; 1,200 µg OD 7 days, N=9): 0 Number (%) of subjects | Headache (AE) ([3]; 1,200 µg OD 7 days, N=9): 0 Number (%) of subjects | Nausea (AE considered related to study medication) ([3]; 1,200 µg OD 7 days, N=9): 0 Number (%) of subjects | Parosmia (AE considered related to study medication) ([3]; 1,200 µg OD 7 days, N=9): 0 Number (%) of subjects | Severe AE ([3]; 1,200 µg OD 7 days, N=9): 0 Number (%) of subjects | AE considered related to study medication ([3]; 1,600 µg OD 7 days, N=7): 0 Number (%) of subjects | AE leading to death ([3]; 1,600 µg OD 7 days, N=7): 0 Number (%) of subjects | AE leading to withdrawal ([3]; 1,600 µg OD 7 days, N=7): 0 Number (%) of subjects | At least one AE ([3]; 1,600 µg OD 7 days, N=7): 3 (42.9) Number (%) of subjects | At least one SAE ([3]; 1,600 µg OD 7 days, N=7): 0 Number (%) of subjects | Back pain (AE) ([3]; 1,600 µg OD 7 days, N=7): 0 Number (%) of subjects | Diarrhea (AE considered related to study medication) ([3]; 1,600 µg OD 7 days, N=7): 0 Number (%) of subjects | Flatulence (AE considered related to study medication) ([3]; 1,600 µg OD 7 days, N=7): 0 Number (%) of subjects | Headache (AE considered related to study medication) ([3]; 1,600 µg OD 7 days, N=7): 0 Number (%) of subjects | Headache (AE) ([3]; 1,600 µg OD 7 days, N=7): 0 Number (%) of subjects | Nausea (AE considered related to study medication) ([3]; 1,600 µg OD 7 days, N=7): 0 Number (%) of subjects | Parosmia (AE considered related to study medication) ([3]; 1,600 µg OD 7 days, N=7): 0 Number (%) of subjects | Severe AE ([3]; 1,600 µg OD 7 days, N=7): 0 Number (%) of subjects | emesis or nausea [4]: no evidence of emesis or nausea | CL/F ([5]; 100 µg OD, Day 7, N=7): 723 (41.1) mL/min | Racc ([5]; 100 µg OD, Day 7, N=7): 2.89 (16.6) | CL/F ([5]; 300 µg OD, Day 7, N=8): 860 (44.7) mL/min | Racc ([5]; 300 µg OD, Day 7, N=8): 2.49 (31.8) | CL/F ([5]; 600 µg OD, Day 7, N=9): 956 (28.2) mL/min | Racc ([5]; 600 µg OD, Day 7, N=9): 2.47 (20.2) | CL/F ([5]; 1,200 µg OD, Day 7, N=9): 772 (26.6) mL/min | Racc ([5]; 1,200 µg OD, Day 7, N=9): 2.74 (28.2) | CL/F ([5]; 1,600 µg OD, Day 7, N=6): 910 (17.0) mL/min | Racc ([5]; 1,600 µg OD, Day 7, N=6): 2.75 (16.5) | AUC(0-t) ([5]; 100 ug, 100 µg OD, Day 1, N=7): 0.796 ng·h/mL | AUC(0-t) ([5]; 100 ug, 100 µg OD, Day 7, N=7): 2.3 ng·h/mL | Tmax ([5]; 100 ug, 100 µg OD, Day 1, N=7): 1.5 h | Tmax ([5]; 100 ug, 100 µg OD, Day 7, N=7): 1 h | AUC(0-t) ([5]; 300 ug, 300 µg OD, Day 1, N=8): 2.34 ng·h/mL | AUC(0-t) ([5]; 300 ug, 300 µg OD, Day 7, N=8): 5.82 ng·h/mL | Tmax ([5]; 300 ug, 300 µg OD, Day 1, N=8): 2 h | Tmax ([5]; 300 ug, 300 µg OD, Day 7, N=8): 1 h | AUC(0-t) ([5]; 600 ug, 600 µg OD, Day 1, N=9): 4.24 ng·h/mL | AUC(0-t) ([5]; 600 ug, 600 µg OD, Day 7, N=9): 10.5 ng·h/mL | Tmax ([5]; 600 ug, 600 µg OD, Day 1, N=9): 1.5 h | Tmax ([5]; 600 ug, 600 µg OD, Day 7, N=9): 2 h | AE considered related to study medication ([6]; single dose 2,400 µg, N=9): 1 (11.1) Number (%) of subjects | AE leading to death ([6]; single dose 2,400 µg, N=9): 0 Number (%) of subjects | AE leading to withdrawal ([6]; single dose 2,400 µg, N=9): 1 (11.1) Number (%) of subjects | At least one AE ([6]; single dose 2,400 µg, N=9): 3 (33.3) Number (%) of subjects | At least one SAE ([6]; single dose 2,400 µg, N=9): 0 Number (%) of subjects | Severe AE ([6]; single dose 2,400 µg, N=9): 1 (11.1) Number (%) of subjects | AE considered related to study medication ([6]; single dose 4,000 µg, N=8): 1 (12.5) Number (%) of subjects | AE leading to death ([6]; single dose 4,000 µg, N=8): 0 Number (%) of subjects | AE leading to withdrawal ([6]; single dose 4,000 µg, N=8): 0 Number (%) of subjects | At least one AE ([6]; single dose 4,000 µg, N=8): 1 (12.5) Number (%) of subjects | At least one SAE ([6]; single dose 4,000 µg, N=8): 0 Number (%) of subjects | Severe AE ([6]; single dose 4,000 µg, N=8): 0 Number (%) of subjects | AE considered related to study medication ([6]; single dose 4,800 µg, N=8): 0 Number (%) of subjects | AE leading to death ([6]; single dose 4,800 µg, N=8): 0 Number (%) of subjects | AE leading to withdrawal ([6]; single dose 4,800 µg, N=8): 0 Number (%) of subjects | At least one AE ([6]; single dose 4,800 µg, N=8): 1 (12.5) Number (%) of subjects | At least one SAE ([6]; single dose 4,800 µg, N=8): 0 Number (%) of subjects | Severe AE ([6]; single dose 4,800 µg, N=8): 0 Number (%) of subjects
